Measured values reported in article PMC11229888 (RSC Advances, 2024).

Legend:
Hep G2 = experiment: MTT anti-proliferative assay, Hep G2; assay type: cell-based; details: Homo sapiens, HepG2, read-out: IC50 Hep G2
Summary of the method: (§1)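 Cells grown in RPMI-1640 with 10% FBS, 100 units per ml penicillin and 100 μg ml−1 streptomycin at 37 °C, 5% CO2. Seeded at 1.0 × 10^4 cells per well for 48 h, then exposed to a range of test compound concentrations for 24 h. MTT (5 mg ml−1) added for 4 h, formazan dissolved in DMSO, A570 read; viability as percent of untreated; IC50 derived.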

MCF-7 = experiment: MTT anti-proliferative assay, MCF-7; assay type: cell-based; details: Homo sapiens, MCF7, read-out: IC50 MCF-7
Summary of the method: as §1

VEGFR-1 = details: read-out: IC50 VEGFR-1; cited from earlier work
VEGFR-2 = VEGFR-2 (Homo sapiens, UniProt P35968); experiment: biochemical; details: IC50 VEGFR-2, mean ± S.D. of three experiments
Sequence of VEGFR-2 (P35968 20-1356): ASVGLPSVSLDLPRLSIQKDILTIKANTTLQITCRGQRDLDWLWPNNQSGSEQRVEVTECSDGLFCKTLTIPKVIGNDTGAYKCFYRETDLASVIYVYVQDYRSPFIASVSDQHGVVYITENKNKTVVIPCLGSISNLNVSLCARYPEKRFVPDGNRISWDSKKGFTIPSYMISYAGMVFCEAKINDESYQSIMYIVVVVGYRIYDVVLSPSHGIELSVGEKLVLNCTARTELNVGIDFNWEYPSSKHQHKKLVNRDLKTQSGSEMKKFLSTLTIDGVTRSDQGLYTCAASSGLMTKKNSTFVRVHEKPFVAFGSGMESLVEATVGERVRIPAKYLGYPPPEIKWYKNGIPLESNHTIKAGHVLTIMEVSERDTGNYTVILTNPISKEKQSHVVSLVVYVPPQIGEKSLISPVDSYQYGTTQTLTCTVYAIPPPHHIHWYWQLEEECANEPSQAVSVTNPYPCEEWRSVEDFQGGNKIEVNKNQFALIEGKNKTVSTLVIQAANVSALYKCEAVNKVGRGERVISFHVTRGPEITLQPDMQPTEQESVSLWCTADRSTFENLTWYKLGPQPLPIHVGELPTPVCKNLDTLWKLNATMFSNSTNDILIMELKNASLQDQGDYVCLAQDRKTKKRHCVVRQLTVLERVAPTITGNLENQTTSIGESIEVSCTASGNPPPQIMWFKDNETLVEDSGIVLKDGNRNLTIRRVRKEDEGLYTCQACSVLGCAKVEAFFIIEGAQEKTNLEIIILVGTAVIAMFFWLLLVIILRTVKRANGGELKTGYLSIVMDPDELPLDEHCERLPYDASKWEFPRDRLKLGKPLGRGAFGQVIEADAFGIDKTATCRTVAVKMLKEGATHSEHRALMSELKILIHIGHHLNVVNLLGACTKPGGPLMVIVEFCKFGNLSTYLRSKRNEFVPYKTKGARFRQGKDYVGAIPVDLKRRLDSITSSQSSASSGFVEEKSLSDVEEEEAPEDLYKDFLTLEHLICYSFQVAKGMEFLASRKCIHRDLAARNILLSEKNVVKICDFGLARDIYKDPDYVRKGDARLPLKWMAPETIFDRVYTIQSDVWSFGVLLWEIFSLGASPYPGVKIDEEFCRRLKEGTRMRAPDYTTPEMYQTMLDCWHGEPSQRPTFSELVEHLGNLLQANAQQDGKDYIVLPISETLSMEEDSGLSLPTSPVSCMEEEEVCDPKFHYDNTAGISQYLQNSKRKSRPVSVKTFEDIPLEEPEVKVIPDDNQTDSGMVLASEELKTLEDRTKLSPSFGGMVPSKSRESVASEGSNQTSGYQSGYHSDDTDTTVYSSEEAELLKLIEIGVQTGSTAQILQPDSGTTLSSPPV

`CC(=NNC(=O)c1ccccc1Br)c1ccc(Nc2nnc(-c3ccc(Cl)cc3)c3ccccc23)cc1` [Compound 2b, 2-Bromo-N′-(1-[4-{(4-[4-chlorophenyl]phthalazin-1-yl)amino}phenyl]ethylidene)benzohydrazide] showed an IC50 (Hep G2) of 630 ± 10 nM and an IC50 (MCF-7) of 980 ± 10 nM.
Work on `CC(=NNC(=O)c1ccccc1)c1ccc(Nc2nnc(-c3ccc(Cl)cc3)c3ccccc23)cc1` [Compound 2a, N′-(1-[4-{(4-[4-Chlorophenyl]phthalazin-1-yl)amino}phenyl]ethylidene)benzohydrazide] yielded an IC50 (Hep G2) of 770 ± 10 nM and an IC50 (MCF-7) of 1550 ± 10 nM.
Molecule `CNC(=O)c1cc(Oc2ccc(NC(=O)Nc3ccc(Cl)c(C(F)(F)F)c3)cc2)ccn1` [Sorafenib, reference compound] has an IC50 (Hep G2) of 30 ± 10 nM and an IC50 (MCF-7) of 50 ± 10 nM.
`S=C(Nc1ccccc1)Nc1ccc(Oc2nnc(-c3ccc(Cl)cc3)c3ccccc23)cc1` [Compound 4b, 1-(4-[{4-(4-Chlorophenyl)phthalazin-1-yl}oxy]phenyl)-3-phenylthiourea] gave an IC50 (Hep G2) of 1630 ± 30 nM and an IC50 (MCF-7) of 1520 ± 10 nM.
Work on `CC(=NNC(=O)c1cccnc1)c1ccc(Nc2nnc(-c3ccc(Cl)cc3)c3ccccc23)cc1` [Compound 2f, N′-(1-[4-{(4-[4-Chlorophenyl]phthalazin-1-yl)amino}phenyl]ethylidene)nicotinohydrazide] yielded an IC50 (Hep G2) of 750 ± 10 nM and an IC50 (MCF-7) of 780 ± 10 nM.
`CC(=NNC(=O)c1ccccc1O)c1ccc(Nc2nnc(-c3ccc(Cl)cc3)c3ccccc23)cc1` [Compound 2d, N′-(1-[4-{(4-[4-Chlorophenyl]phthalazin-1-yl)amino}phenyl]ethylidene)-2-hydroxybenzohydrazide] showed an IC50 (Hep G2) of 2180 ± 30 nM and an IC50 (MCF-7) of 3710 ± 70 nM.
For `Clc1ccc(Nc2nnc(Cc3ccncc3)c3ccccc23)cc1` [Vatalanib], the IC50 (VEGFR-1) is given as 380 nM.
Work on `CC(=NNC(=O)c1ccccc1Cl)c1ccc(Nc2nnc(-c3ccc(Cl)cc3)c3ccccc23)cc1` [Compound 2c, 2-Chloro-N′-(1-[4-{(4-[4-chlorophenyl]phthalazin-1-yl)amino}phenyl]ethylidene)benzohydrazide] yielded an IC50 (Hep G2) of 590 ± 10 nM and an IC50 (MCF-7) of 1740 ± 10 nM.
With `CC(=O)Nc1ccc(Oc2nnc(-c3ccc(Cl)cc3)c3ccccc23)cc1` [Compound 5a, N-(4-[{4-(4-Chlorophenyl)phthalazin-1-yl}oxy]phenyl)acetamide] the IC50 (Hep G2) was 260 nM, the IC50 (VEGFR-2) was 548 ± 20 nM and the IC50 (MCF-7) was 180 nM.
With `O=C(C=Cc1ccccc1)Nc1ccc(Oc2nnc(-c3ccc(Cl)cc3)c3ccccc23)cc1` [Compound 5d, N-(4-[{4-(4-Chlorophenyl)phthalazin-1-yl}oxy]phenyl)cinnamamide] the IC50 (Hep G2) was 1260 ± 30 nM and the IC50 (MCF-7) was 1120 ± 20 nM.
Work on `CC(=NNC(=S)Nc1ccccc1)c1ccc(Nc2nnc(-c3ccc(Cl)cc3)c3ccccc23)cc1` [Compound 3b, 2-(1-[4-{(4-[4-Chlorophenyl]phthalazin-1-yl)amino}phenyl]ethylidene)-N-phenylhydrazine-1-carbothioamide] yielded an IC50 (Hep G2) of 1530 ± 60 nM and an IC50 (MCF-7) of 870 ± 20 nM.
In the case of `CC(=NNC(N)=S)c1ccc(Nc2nnc(-c3ccc(Cl)cc3)c3ccccc23)cc1` [Compound 3a, 2-(1-[4-{(4-[4-Chlorophenyl]phthalazin-1-yl)amino}phenyl]ethylidene)hydrazine-1-carbothioamide], the IC50 (Hep G2) is reported as 180 nM, the IC50 (VEGFR-2) is reported as 375 ± 10 nM and the IC50 (MCF-7) is reported as 180 nM.
With `CC(=NNC(=O)c1ccc(N)cc1)c1ccc(Nc2nnc(-c3ccc(Cl)cc3)c3ccccc23)cc1` [Compound 2e, 4-Amino-N′-(1-[4-{(4-[4-chlorophenyl]phthalazin-1-yl)amino}phenyl]ethylidene)benzohydrazide] the IC50 (Hep G2) was 1190 ± 40 nM and the IC50 (MCF-7) was 710 ± 20 nM.
For `O=C(Nc1ccccc1)Nc1ccc(Oc2nnc(-c3ccc(Cl)cc3)c3ccccc23)cc1` [Compound 4a, 1-(4-[{4-(4-Chlorophenyl)phthalazin-1-yl}oxy]phenyl)-3-phenylurea], the IC50 (Hep G2) was 90 ± 10 nM, the IC50 (VEGFR-2) was 196 ± 10 nM and the IC50 (MCF-7) was 180 nM.
For `CC(=NNC(=O)c1ccncc1)c1ccc(Nc2nnc(-c3ccc(Cl)cc3)c3ccccc23)cc1` [Compound 2g, N′-(1-[4-{(4-[4-Chlorophenyl]phthalazin-1-yl)amino}phenyl]ethylidene)isonicotinohydrazide], the IC50 (Hep G2) was 120 ± 10 nM, the IC50 (VEGFR-2) was 148 ± 10 nM and the IC50 (MCF-7) was 150 nM.
Work on `O=C(Nc1ccc(Oc2nnc(-c3ccc(Cl)cc3)c3ccccc23)cc1)c1ccccc1` [Compound 5b, N-(4-[{4-(4-Chlorophenyl)phthalazin-1-yl}oxy]phenyl)benzamide] yielded an IC50 (Hep G2) of 220 nM, an IC50 (VEGFR-2) of 331 ± 10 nM and an IC50 (MCF-7) of 150 nM.
`O=C(Nc1ccc(Oc2nnc(-c3ccc(Cl)cc3)c3ccccc23)cc1)c1cccc([N+](=O)[O-])c1` [Compound 5c, N-(4-[{4-(4-Chlorophenyl)phthalazin-1-yl}oxy]phenyl)-3-nitrobenzamide] showed an IC50 (Hep G2) of 1370 ± 140 nM and an IC50 (MCF-7) of 180 nM.
